From ChEMBL document CHEMBL1128716, “4,5-Dihydro-3-(methanesulfonamidophenyl)-1-phenyl-1H-2,4-benzodiazepines: a novel class III antiarrhythmic agents” (J Med Chem, 1995)
Blank lines part the entries; values can stand above or below the molecule they belong to. Calls of active or inactive are those of the source.

Legend:
[1] = organism: Oryctolagus cuniculus; experiment: In vitro concentration at which cardiac refractoriness in rabbit is increased by 20 ms; assay type: functional; conditions: Heart
In short: (§1)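 Isolated hearts stimulated at twice threshold (1 mA minimum), equilibrated 45 min. ERP determined by scanning diastole with a single premature stimulus after 15 min at each of five cumulative concentrations. EC20 is the concentration raising ERP by 20 ms, estimated by linear regression of concentration–response data, in nM; n = 3–5 hearts.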

[2] = biological target: Sodium channel protein type 5 subunit alpha (Homo sapiens, UniProt Q14524); experiment: Blockade of Na+ current in frog oocytes expressing human cardiac sodium channel (HH1); assay type: cell-based, Oocyte
Sodium channel protein type 5 subunit alpha, sequence (Q14524 whole entry): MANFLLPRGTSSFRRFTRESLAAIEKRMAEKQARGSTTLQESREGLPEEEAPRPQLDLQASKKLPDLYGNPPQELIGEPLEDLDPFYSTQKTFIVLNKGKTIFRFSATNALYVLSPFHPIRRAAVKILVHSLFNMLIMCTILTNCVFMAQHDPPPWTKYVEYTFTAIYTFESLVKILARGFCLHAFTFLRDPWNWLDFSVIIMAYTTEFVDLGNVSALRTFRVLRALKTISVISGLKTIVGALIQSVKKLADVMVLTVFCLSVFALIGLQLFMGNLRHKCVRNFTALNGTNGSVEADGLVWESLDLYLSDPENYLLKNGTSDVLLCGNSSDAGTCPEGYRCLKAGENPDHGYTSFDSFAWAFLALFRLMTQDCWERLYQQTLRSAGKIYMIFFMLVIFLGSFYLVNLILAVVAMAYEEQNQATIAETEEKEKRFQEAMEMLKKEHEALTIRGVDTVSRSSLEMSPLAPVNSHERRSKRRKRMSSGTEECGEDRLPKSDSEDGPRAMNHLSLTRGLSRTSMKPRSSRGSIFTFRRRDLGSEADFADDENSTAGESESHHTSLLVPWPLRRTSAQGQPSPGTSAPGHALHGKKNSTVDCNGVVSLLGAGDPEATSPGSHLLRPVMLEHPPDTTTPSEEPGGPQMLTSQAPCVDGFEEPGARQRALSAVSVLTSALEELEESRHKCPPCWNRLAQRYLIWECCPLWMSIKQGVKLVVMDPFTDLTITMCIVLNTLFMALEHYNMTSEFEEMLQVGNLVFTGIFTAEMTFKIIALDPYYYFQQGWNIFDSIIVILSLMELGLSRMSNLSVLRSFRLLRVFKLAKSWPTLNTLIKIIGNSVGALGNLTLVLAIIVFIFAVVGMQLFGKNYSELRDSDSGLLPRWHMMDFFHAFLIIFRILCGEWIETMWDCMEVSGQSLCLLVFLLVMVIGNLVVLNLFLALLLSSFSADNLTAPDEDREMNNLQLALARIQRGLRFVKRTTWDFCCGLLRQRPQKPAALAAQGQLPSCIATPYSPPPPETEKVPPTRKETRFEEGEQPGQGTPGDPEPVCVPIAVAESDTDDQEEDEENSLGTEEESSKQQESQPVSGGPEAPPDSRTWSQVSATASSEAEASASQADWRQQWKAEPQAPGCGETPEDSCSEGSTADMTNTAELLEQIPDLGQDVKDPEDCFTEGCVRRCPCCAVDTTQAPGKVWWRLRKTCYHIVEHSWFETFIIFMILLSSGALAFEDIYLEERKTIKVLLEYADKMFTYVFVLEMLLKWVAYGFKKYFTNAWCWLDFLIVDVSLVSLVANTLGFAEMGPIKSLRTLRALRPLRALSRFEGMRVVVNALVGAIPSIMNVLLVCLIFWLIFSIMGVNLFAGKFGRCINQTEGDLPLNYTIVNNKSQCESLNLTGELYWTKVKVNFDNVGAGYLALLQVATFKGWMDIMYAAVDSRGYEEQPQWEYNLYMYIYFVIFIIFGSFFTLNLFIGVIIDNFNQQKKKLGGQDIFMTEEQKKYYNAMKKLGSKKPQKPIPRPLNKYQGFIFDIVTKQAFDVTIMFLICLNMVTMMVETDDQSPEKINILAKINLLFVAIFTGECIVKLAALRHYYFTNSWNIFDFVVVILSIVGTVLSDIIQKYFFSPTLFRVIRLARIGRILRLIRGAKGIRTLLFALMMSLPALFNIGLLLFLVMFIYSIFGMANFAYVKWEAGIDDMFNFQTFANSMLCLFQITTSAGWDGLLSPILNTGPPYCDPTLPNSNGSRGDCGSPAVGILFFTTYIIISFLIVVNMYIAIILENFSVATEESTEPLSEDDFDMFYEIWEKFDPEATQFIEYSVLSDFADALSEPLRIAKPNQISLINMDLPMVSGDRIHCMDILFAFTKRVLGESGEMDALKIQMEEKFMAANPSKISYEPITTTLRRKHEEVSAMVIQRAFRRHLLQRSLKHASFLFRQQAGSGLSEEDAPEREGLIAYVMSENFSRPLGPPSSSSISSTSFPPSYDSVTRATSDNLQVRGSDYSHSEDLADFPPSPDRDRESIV
In short: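 HH1 transcripts injected into Xenopus laevis oocytes, incubated at room temperature 24–72 h. Two-microelectrode voltage clamp (3 M KCl electrodes), bath NaCl 140, KCl 2, CaCl2 1.8, MgCl2 1, HEPES 5 mM, pH 7.5, 21–23 °C. Holding −100 mV; peak current at the I–V maximum measured before and after test agent; IC50 in μM.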

[3] = tested on: Canis familiaris; experiment: Maximum increase in ERP(ms) after oral dose of the compound( 0.3 mg/kg) in mongrel dogs at a basic cycle length of 250 ms.; assay type: functional, Canis lupus familiaris
In short: (§2)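 Conscious instrumented dogs, at least 7 days after surgery, suspended in slings during normal sinus rhythm. After three baseline ERP measurements, 0.3 mg/kg given orally by gastric lavage. ERP taken every 15 min for 3 h with pacing at basic cycle lengths of 500, 400 and 250 ms. Value is the maximum ERP increase over that interval, mean ± SEM.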

[4] = (§3) Displacement of [3H]BTX from sodium channel; parameters: species or system Canis lupus familiaris
In short: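 Canine cardiac sarcolemma vesicles (50 μg protein) incubated with 5 nM [3H]BTX-B, 60 min at 37 °C, triplicate. Nonspecific binding with 0.3 mM veratridine. Filtration read-out; IC50 in μM.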

[5] = tested on: Canis familiaris; experiment: Maximum increase in ERP(ms) after oral dose of the compound( 0.3 mg/kg) in mongrel dogs at a basic cycle length of 500 ms.; assay type: functional, Canis lupus familiaris; in short: as §2
[6] = tested on: Canis familiaris; experiment: Maximum increase in ERP(ms) after oral dose of the compound( 0.3 mg/kg) in mongrel dogs at a basic cycle length of 400 ms.; assay type: functional, Canis lupus familiaris; in short: as §2
[7] = Displacement of [3H]D-888 from canine cardiac calcium channel; assay type: tissue-based, Canis lupus familiaris, Heart
In short: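 Canine cardiac sarcolemma vesicles (50 μg protein) with 5 nM [3H]D888 in 50 mM Tris-HCl pH 7.4, 0.1% BSA, 90 min at 25 °C, triplicate. Nonspecific binding defined with 31.6 μM (S)-verapamil. Bound ligand collected by filtration on polyethylenimine-treated filters; IC50 in μM.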

[8] = tested on: Canis familiaris; experiment: Prolongation of ERP(effective refractory […]) in mongrel dogs over a 3 hour interval following oral administration (0.3 mg/kg), pacing at a basic cycle length of 250 ms.; assay type: functional, Canis lupus familiaris; in short: as §2
[9] = tested on: Canis familiaris; experiment: The orally dosed values in animals (0.3 mg/kg) represent the maximum increase in ERP observed over a 3 hour interval. Pacing was done at basic cycle lengths of 500 ms.; assay type: functional, Canis lupus familiaris; in short: as §2
[10] = tested on: Canis familiaris; experiment: Prolongation of ERP(effective refractory […]) in mongrel dogs over a 3 hour interval following oral administration (0.3 mg/kg), pacing at a basic cycle length of 400 ms.; assay type: functional, Canis lupus familiaris; in short: as §2
[11] = tested on: Canis familiaris; experiment: Maximum increase in ERP(ms) after oral dose of the compound( 0.3 mg/kg) in mongrel dogs at a basic cycle […].; assay type: functional, Canis lupus familiaris; in short: as §2
[12] = organism: Oryctolagus cuniculus; experiment: In vitro concentration at which cardiac refractoriness in rabbit (ERP-effective refractory period) is increased by 20 ms; inactive at 1000; assay type: functional; conditions: Heart; in short: as §1
[13] = as §3

Structure (SMILES): CN1Cc2ccccc2C(c2ccc(Cl)cc2)N=C1SCc1ccc(NS(C)(=O)=O)cc1 (centres undefined)
- EC20 [1]: 5.5 nM

- IC50 [4]: 6900 nM
- IC50 [7]: 900 nM
Structure (SMILES): CN1Cc2ccccc2[C@H](c2ccccc2)N=C1OCc1ccc(NS(C)(=O)=O)cc1.O=C(O)/C=C/C(=O)O
- IC50 [2]: > 30000 nM
- EC20 [1]: 4 nM
- ERP observations [3]: 18
- ERP observations [5]: 18
- ERP observations [6]: 20

Structure (SMILES): CN1Cc2ccccc2C(c2ccccc2)N=C1CCc1ccccc1NS(C)(=O)=O (centres undefined)
- EC20 [1]: 500 nM

Structure (SMILES): CN1Cc2ccccc2C(c2ccccc2)N=C1OCc1ccc(NS(C)(=O)=O)cc1 (centres undefined)
- EC20 [1]: 6 nM

Structure (SMILES): CN1Cc2ccccc2C(c2ccccc2)N=C1CCc1ccc(NS(=O)(=O)C(F)(F)F)cc1 (centres undefined)
- EC20 [1]: 520 nM

Structure (SMILES): CN1Cc2ccccc2C(c2ccccc2)N=C1CCc1ccccc1 (centres undefined)
- EC20 [1]: 60 nM

Structure (SMILES): CN1Cc2ccccc2[C@@H](c2ccc(Cl)cc2)N=C1OCc1ccc(NS(C)(=O)=O)cc1
- EC20 [1]: 2 nM

Structure (SMILES): CN(CCOc1ccc(NS(C)(=O)=O)cc1)CCc1ccc(NS(C)(=O)=O)cc1 [DOFETILIDE]
- EC20 [1]: 2 nM
- ERP observations [8]: 21
- ERP observations [9]: 30
- ERP observations [10]: 28

- IC50 [4]: 3000 nM
- IC50 [7]: 1100 nM
Structure (SMILES): CSc1ccc([C@@H]2N=C(OCc3ccc(NS(C)(=O)=O)cc3)N(C)Cc3ccccc32)cc1.Cl
- IC50 [2]: > 30000 nM
- EC20 [1]: 8 nM
- ERP observations [3]: 11
- ERP observations [5]: 28
- ERP observations [11]: 20

Structure (SMILES): CN1Cc2ccccc2C(c2ccc(F)cc2F)N=C1CCc1ccc(NS(C)(=O)=O)cc1 (centres undefined)
- EC20 [1]: 4 nM

Structure (SMILES): CCS(=O)(=O)Nc1ccc(CCC2=NC(c3ccccc3)c3ccccc3CN2C)cc1 (centres undefined)
- EC20 [1]: 100 nM

- IC50 [4]: 1000 nM
- IC50 [7]: 700 nM
Structure (SMILES): CSc1ccc([C@H]2N=C(OCc3ccc(NS(C)(=O)=O)cc3)N(C)Cc3ccccc32)cc1.Cl
- EC20 [1]: 7 nM
- ERP observations [3]: 28
- ERP observations [5]: 33
- ERP observations [6]: 33

- IC50 [4]: 2500 nM
- IC50 [7]: 1100 nM
Structure (SMILES): CN1Cc2ccccc2[C@@H](c2ccc(F)cc2F)N=C1CCc1ccc(NS(C)(=O)=O)cc1.Cl
- IC50 [2]: > 100000 nM
- EC20 [1]: 8 nM
- ERP observations [3]: 22
- ERP observations [5]: 33
- ERP observations [6]: 33

Structure (SMILES): CN1Cc2ccc(NS(C)(=O)=O)cc2C(c2ccccc2)N=C1CCc1ccccc1 (centres undefined)
- EC20 [1]: 655 nM

Structure (SMILES): CN1Cc2ccccc2C(c2ccccc2)N=C1CCc1ccc(NS(C)(=O)=O)cc1 (centres undefined)
- EC20 [1]: 20 nM

Structure (SMILES): COc1ccc(C2N=C(OCc3ccc(NS(C)(=O)=O)cc3)N(C)Cc3ccccc32)cc1 (centres undefined)
- EC20 [1]: 4 nM

Structure (SMILES): CN1Cc2ccccc2C(c2ccc(Cl)c(Cl)c2)N=C1OCc1ccc(NS(C)(=O)=O)cc1 (centres undefined)
- EC20 [1]: 2 nM

Structure (SMILES): CN1Cc2c(NS(C)(=O)=O)cccc2C(c2ccccc2)N=C1CCc1ccccc1 (centres undefined)
- EC20 [12]: inactive

Structure (SMILES): CN1Cc2ccccc2C(c2ccc(Cl)cc2)N=C1CCc1ccc(NS(C)(=O)=O)cc1 (centres undefined)
- EC20 [1]: 10 nM

- IC50 [4]: 3600 nM
- IC50 [7]: 500 nM
Structure (SMILES): CN1Cc2ccccc2[C@H](c2ccc(F)cc2F)N=C1CCc1ccc(NS(C)(=O)=O)cc1.Cl
- IC50 [2]: > 100000 nM
- EC20 [1]: 7 nM
- ERP observations [3]: 21
- ERP observations [5]: 28
- ERP observations [6]: 27

Structure (SMILES): CN1Cc2ccccc2C(c2ccc(NS(C)(=O)=O)cc2)N=C1CCc1ccccc1 (centres undefined)
- EC20 [1]: 780 nM

Structure (SMILES): CSc1ccc(C2N=C(OCc3ccc(NS(C)(=O)=O)cc3)N(C)Cc3ccccc32)cc1 (centres undefined)
- EC20 [1]: 4 nM

Structure (SMILES): CN1Cc2ccccc2[C@H](c2ccc(Cl)cc2)N=C1OCc1ccc(NS(C)(=O)=O)cc1
- EC20 [1]: 4 nM

Structure (SMILES): CN1Cc2ccccc2C(c2ccc(NS(C)(=O)=O)cc2)N=C1CCc1ccc(NS(C)(=O)=O)cc1 (centres undefined)
- EC20 [12]: inactive

Structure (SMILES): CN1Cc2ccccc2C(c2ccc(NS(C)(=O)=O)cc2)N=C1OCc1ccc(NS(C)(=O)=O)cc1 (centres undefined)
- EC20 [1]: 140 nM

Structure (SMILES): CN1Cc2ccccc2C(c2ccc(Cl)cc2)N=C1OCc1ccc(NS(C)(=O)=O)cc1 (centres undefined)
- EC20 [1]: 3 nM

- IC50 [13]: 5200 nM
Structure (SMILES): CN1Cc2ccccc2[C@@H](c2ccccc2)N=C1OCc1ccc(NS(C)(=O)=O)cc1.O=C(O)/C=C/C(=O)O
- IC50 [2]: 126000 nM
- EC20 [1]: 1.5 nM
- ERP [3]: 31 ms
- ERP [5]: 40 ms
- ERP [6]: 36 ms
